# From PubChem BioAssay
# An excerpt weighted towards active compounds, which were near 2.3% of everything screened.
# RORa activator = activators of orphan receptor RORA, primary screen, cell-based, luminescence; Nuclear receptor ROR-alpha (Homo sapiens), P35398; CHO-K1 Gal4-RORA LBD luciferase reporter; percent increase over mock-subtracted basal signal; activation, % at 10 µM; hit rate 1.5% among 65,000; AID 560, 2006;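 active = activation above the mean of all tested compounds plus 3 SD, cut at about 49% in these data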;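 note: 0% = DMSO-treated RORA cells and 100% = added signal equal to DMSO minus mock-transfected cells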
# MMP-13 inhibitor = human MMP13 inhibitors, primary screen, biochemical, FRET peptide cleavage | Collagenase 3 (Homo sapiens), P45452 | AID 570, 2006 | MMP-13 fTHP FRET cleavage, Mca fluorescence | hit rate 0.07% among 65,000 | inhibition, % at 4 µM;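 active = inhibition above the mean of compound-free control plate wells plus 3 SD, cut at about 14% in these data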;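 note: 0% = DMSO wells and 100% = wells with reference MMP-13 inhibitor after basal subtraction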
# SF-1 act = activators of human SF-1, primary screen, cell-based, CHO-K1, Gal4-SF-1 LBD, luciferase luminescence; CHO-K1 Gal4-SF-1 LBD luciferase reporter; % increase over DMSO SF-1-specific signal; activation, % at 10 µM; hit rate 1.9% among 65,000;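 active = activation above the mean activation of all tested compounds plus 3 SD, cut at about 50% in these data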
#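 Test system: transient Gal4-SF-1 LBD reporter, CHO-K1; Amount: 4,000 CHO-K1 cells per well; Doses: 10 µM only; Timing: compound exposure 20 h at 37 °C; Signal: luciferase light emission; Read-out basis: percent activation relative to DMSO median and mock-transfected background; Control set: DMSO negative control and −SF1 background wells; Replicates: one test per compound.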
# MT1-MMP txn act = MT1-MMP promoter reporter activation – cell-based, luciferase luminescence, primary screen; HT1080 MT1-MMP promoter luciferase reporter, overnight; hits give high values; hit rate 0.16% among 86,000; activation factor at 10 µM; AID 750, 2007;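 active = activation factor of at least 2 for MT1-MMP transcription at 10 µM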
# WNV protease inh = inhibitors of WNV NS2B-NS3 protease, primary screen, biochemical, fluorogenic substrate; hit rate 0.18% among 65,000; z-score (concentration not given with the values); fluorogenic substrate Ex360/Em465; hits give low values; in the data active = z-score below about -3
# Target sequence (P06935 1371-1501 limits assumed): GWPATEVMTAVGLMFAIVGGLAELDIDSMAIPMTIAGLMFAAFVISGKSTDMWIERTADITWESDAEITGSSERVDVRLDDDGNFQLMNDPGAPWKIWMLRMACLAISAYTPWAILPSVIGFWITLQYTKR
# Target sequence (P06935 1502-1679 limits assumed): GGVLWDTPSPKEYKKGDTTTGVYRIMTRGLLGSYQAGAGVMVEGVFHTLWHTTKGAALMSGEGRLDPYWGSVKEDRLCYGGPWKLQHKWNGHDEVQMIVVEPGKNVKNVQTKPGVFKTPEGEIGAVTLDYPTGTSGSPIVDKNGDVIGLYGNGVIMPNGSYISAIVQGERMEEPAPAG
# Active calls of the source: *; x = no result shown.
SMILES,RORa activator,MMP-13 inhibitor,SF-1 act,MT1-MMP txn act,WNV protease inh
COC(=O)C1=C(NC(=O)c2cccc(C)c2)CCS1,-10,-1,4,x,-0.54
COc1ccc(-c2cc3nc[nH]c(=O)c3s2)cc1,x,x,x,1.2,x
O=C(c1csc2c1CCCCC2)N1CCN(c2ncccn2)CC1,22,-4,-7,1.2,-0.74
C[C@@]1(C(NC(=O)c2cccs2)c2ccc(-c3ccccc3)cc2)C[C@H]1C1CCCCC1 (stereo partly specified),x,x,x,1.1,x
COC(=O)c1cc(S(=O)(=O)N2CCOCC2)ccc1Sc1ccccc1N,13,1,12,1.2,-0.72
O=C(Nc1ccc2c(c1)OCCO2)c1c(F)cccc1F,47,0,56*,0.8,-0.75
Cn1c(SCc2nc3ccccc3c(=O)[nH]2)nnc1-c1ccco1,-8,0,-3,1,-0.34
O=C(CCN1C(=O)c2ccccc2C1=O)Nc1ccc(-c2cn3ccsc3n2)cc1,18,1,65*,1,-0.06
O=C1N(CCCN2C(=O)C3(OCCO3)c3ccccc32)c2ccccc2C12OCCO2,53*,-4,-15,1.1,-0.15
O=C(COc1cccc2cccnc12)Nc1nccs1,75*,-2,48,1.3,0.24
COc1ccc(OCc2nn3c(-c4cccc(OC)c4)nnc3s2)cc1,3,16*,0,1.3,1.5
Nc1nc(CSc2n[nH]c(-c3ccccc3)n2)nc(Nc2ccccc2)n1,72*,2,34,1.1,-0.06
CCCCCCc1ccc(-c2ncc(N)cn2)cc1,50*,-19,59*,0,-0.46
COC(=O)c1c(C)[nH]c(C(=O)OCc2ccc(F)cc2)c1C,30,-5,60*,1.4,-1.1
Cc1ccc(CNC(=O)C(Cc2ccccc2)NS(=O)(=O)c2cccs2)cc1 (stereo unspecified),x,x,x,1,x
CC(=O)C1=C(N2CCCCC2)CCC1=O,-14,2,-4,1.1,-0.39
O=C(CNS(=O)(=O)c1ccc(Br)s1)NCC1COc2ccccc2O1 (stereo unspecified),0,-7,-20,1,-1.9
CCCCN(CCCC)C(=O)c1nsnc1-c1ccccc1O,x,x,x,1.3,x
COc1ccc(-c2nc(SC)n(C(=O)c3ccco3)n2)cc1,30,1,58*,1.4,-3
O=C(Nc1ccc2c(c1)OCO2)c1c(Cl)nc2sccn12,48,0,66*,1.3,0.92
COc1ccc(Br)cc1/C=c1\sc2nc(-c3ccco3)nn2c1=O,-14,-3,2,1.1,-3*
FC(F)(F)c1cc(-c2ccccc2)nc(N2CCCCCC2)n1,-6,-9,2,1,0.11
CCOC(=O)c1cnc(SCC(=O)c2ccccc2)nc1N,59*,-2,29,1.4,-0.52
Cc1cc(-c2ccc(F)cc2)nc2cc(C(N)=O)nn12,-11,-24,-4,1,1
Cc1ccccc1OCc1nc(-c2ccccc2)no1,34,4,71*,1.5,-0.6
SMILES,RORa activator,MMP-13 inhibitor,SF-1 act,MT1-MMP txn act,WNV protease inh
CC(C)c1cccc2nc3c(c(C(C)(C)C)c12)Cn1c-3cccc1=O,x,x,x,1.1,x
O=C(c1ccccc1)c1ccc(N2CCOCC2)c(F)c1,74*,1,46,1.3,-0.83
CCOC(=O)c1c(NC(=O)C(F)(OC)C(F)(F)F)sc(C(=O)N2CCCCC2)c1C (stereo unspecified),20,2,2,1,0.61
c1ccc(-c2cc(N3CCCCCC3)n[nH]2)cc1,70*,0,42,1.6,-0.56
O=C(NCC1CCCO1)C1CCN(C(=O)c2ccc(Br)cc2)CC1 (stereo unspecified),22,-1,-4,1,-0.66
N#C/C(C(=O)c1ccccc1)=C1/CCCN1,0,-2,15,1.1,-1
O=C(Nc1ccc2ccccc2c1)c1cccnc1,73*,-2,66*,1.3,-0.84
Cc1cccc(-n2ncc3c(N4CCC5(CC4)OCCO5)ncnc32)c1,49*,-6,98*,1.7,0.02
COc1ccc(-c2noc(-c3cccc(Cl)c3)n2)cc1OC,13,5,14,1.4,-0.41
CCOC(=O)c1ccccc1NC(=O)c1cc2sccc2n1C,12,-29,-6,1.1,0.02
O=C(CN1C(=O)c2ccccc2C1=O)Nc1ccc(-c2nc3ccccc3o2)cc1,-1,-3,-2,1.1,-0.33
